Data as given in article PMC7416767 (Gene, 2020).
Each block holds one molecule with its values, some of them ahead of it.

Experiments:
[1] = test system: rat BMCs; experiment: ALP enzyme activity in total rat bone marrow cell culture, day 9; format: cell-based; details: for change in ALP activity over vehicle treated cultures: doses ranging from 1 pM to 10 μM, once at plating
Method in brief: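 Unfractionated BMCs from tibiae and femora of young or old female or male Sprague-Dawley rats, extruded into MEMα with 10% FCS and 50 μg/mL gentamicin, triturated and filtered. Plated at 1.8 × 10^5 cells/cm2 and dosed once at plating from 1000x ethanol stocks. Dex (10 nM final) added day 4. Day 9 lysis (Tris pH 8.4, ZnCl2, MgCl2, Triton X-100); pNPP, 405 nm; n = 8 wells; EC50 by non-linear regression.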

[2] = target: T1, rat EP4 receptor (Rattus norvegicus, UniProt P43114); experiment: cAMP production, rat EP4 receptor expressed in HEK293T cells; format: cell-based; details: read-out: rat EP4 receptor cAMP levels EC50; mean ± SEM
[3] = target: T1, rat EP4 receptor; experiment: CRE-regulated SEAP reporter; format: cell-based
[4] = test system: rat BMCs; experiment: Adipogenesis assay, Oil Red O staining in BMC cultures; format: cell-based; details: 1μM, insulin and dexamethasone, day 12, versus vehicle
[5] = test system: cells; experiment: Overt toxicity in cells; format: cell-based; details: except at a very high dose
[6] = in vitro safety test; ref Barrett et al., 2019; cited from earlier work
[7] = Chemical stability of KMN-159; format: physicochemical
[8] = test system: non-EP prostanoids receptors (DP, FP, IP and TP); details: tested at 10 μM; ref Barrett et al., 2019; cited from earlier work
[9] = test system: rat BMCs; experiment: Total adherent cell number in BMC cultures; format: cell-based; details: 1μM, days 5, 6, or 7, versus vehicle
[10] = Protein binding in rat plasma by equilibrium dialysis; format: in vitro ADME; details: 10 μM, equilibrium dialysis 4 hours 37°C
[11] = Half-life in rat plasma; format: in vitro ADME; details: 1 μM, 37°C
Method in brief: (§1)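 Test compound at 1 μM in rat blood or plasma, 37°C, sampled at 0, 30, 60, 90 and 120 min. Quenched with acetonitrile, centrifuged, analyte peak areas read by HPLC-MS/MS.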

[12] = Half-life and intrinsic clearance in rat hepatocytes; format: in vitro ADME
Method in brief: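 Incubated at 37°C with 0.7 million viable rat hepatocytes/mL, sampled at 0, 30, 60, 90 and 120 min. Each sample quenched with acetonitrile and centrifuged; analyte peak areas measured by HPLC-MS/MS to derive half-life and intrinsic clearance.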

[13] = Half-life in rat blood; format: in vitro ADME; details: 1 μM, 37°C
Method in brief: as §1

[14] = in vitro safety test; ref Barrett et al., 2019; cited from earlier work; remark: listed apart in the source
[15] = target: human EP4 (Homo sapiens, UniProt P35408); details: read-out: human EP4 binding Ki; ref Barrett et al., 2019; cited from earlier work
[16] = In vivo pharmacokinetics after intravenous dosing in rats; details: intravenous 0.5 mg/kg, male Sprague-Dawley rats
Method in brief: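 Single intravenous dose of 0.5 mg/kg in 3 male Sprague-Dawley rats. Blood sampled up to 24 h post-dose; plasma levels measured by LC-MS/MS. Parameters calculated from the plasma concentration–time course by non-compartmental analysis.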

[17] = test system: rat BMCs; experiment: Mineralization of BMC cultures; format: cell-based; details: 1μM, day 21, compared to vehicle
Method in brief: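 Rat BMCs dosed at plating with 1μM test compound or 0.1% ethanol vehicle (n = 4 or 6 wells); in the short-exposure arm, 30 or 60 min suspension exposure. Dex added day 4; from day 7, osteogenic medium (ascorbic acid, dex, βGP) every 3 days. Day 21: fixed in 2% paraformaldehyde, stained with 5% AgNO3 plus UV, von Kossa-positive area per well quantified by imaging.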

[18] = test system: bacterial; details: in vitro safety test; ref Barrett et al., 2019; cited from earlier work
[19] = test system: rat BMCs; experiment: ALP-positive colony area in BMC cultures; format: cell-based; details: 1μM, day 9, compared to vehicle
[20] = test system: rat BMCs; experiment: Bone phenotype marker gene expression in BMCs; format: cell-based; details: 1μM once at plating
Method in brief: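 BMCs from young female rats dosed once at plating with 1μM test compound or 0.1% ethanol. Dex (10 nM final) added day 4. From day 7, fed every 3 days with medium containing ascorbic acid 100 μg/mL, dex 10 nM and βGP 10 mM. On set days, total RNA taken (n = 3 per time point), quantified at 260 nm, reverse transcribed, and analysed by SYBR Green qPCR.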

[21] = test system: cytochrome P450; details: in vitro safety test; ref Barrett et al., 2019; cited from earlier work
[22] = test system: rat BMCs; experiment: Osteoclastogenesis assay, TRAP-positive cells in BMC cultures; format: cell-based; details: for number of TRAP positive cells in the absence of exogenous M-CSF and RANKL: data not shown; for number of TRAP-positive cells: various doses, in the presence of 16 ng/mL RANKL and 16 ng/mL M-CSF, versus vehicle
[23] = target: human EP3; details: read-out: human EP3 binding Ki; ref Barrett et al., 2019; cited from earlier work
[24] = target: T2, rat EP2 receptor (Rattus norvegicus, UniProt Q62928); experiment: cAMP production, rat EP2 receptor expressed in HEK293T cells; format: cell-based
[25] = target: T2, rat EP2 receptor; experiment: CRE-regulated SEAP reporter; format: cell-based
[26] = read-out: rat EP4 receptor CREB activation EC50, CRE-SEAP reporter, mean ± SEM

T1 sequence (P43114 whole entry): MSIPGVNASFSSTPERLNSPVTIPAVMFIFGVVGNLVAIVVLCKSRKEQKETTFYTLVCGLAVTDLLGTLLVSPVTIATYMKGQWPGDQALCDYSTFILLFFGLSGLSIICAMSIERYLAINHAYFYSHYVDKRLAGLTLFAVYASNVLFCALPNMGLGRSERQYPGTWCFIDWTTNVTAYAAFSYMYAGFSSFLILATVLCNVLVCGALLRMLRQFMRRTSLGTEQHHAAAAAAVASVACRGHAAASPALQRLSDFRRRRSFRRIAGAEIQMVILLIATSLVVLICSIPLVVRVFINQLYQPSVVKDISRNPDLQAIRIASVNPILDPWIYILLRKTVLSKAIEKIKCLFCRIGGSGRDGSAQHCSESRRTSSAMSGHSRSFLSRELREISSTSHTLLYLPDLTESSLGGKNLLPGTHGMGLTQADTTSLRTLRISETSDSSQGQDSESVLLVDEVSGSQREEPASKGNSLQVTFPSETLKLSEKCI
T2 sequence (Q62928 whole entry): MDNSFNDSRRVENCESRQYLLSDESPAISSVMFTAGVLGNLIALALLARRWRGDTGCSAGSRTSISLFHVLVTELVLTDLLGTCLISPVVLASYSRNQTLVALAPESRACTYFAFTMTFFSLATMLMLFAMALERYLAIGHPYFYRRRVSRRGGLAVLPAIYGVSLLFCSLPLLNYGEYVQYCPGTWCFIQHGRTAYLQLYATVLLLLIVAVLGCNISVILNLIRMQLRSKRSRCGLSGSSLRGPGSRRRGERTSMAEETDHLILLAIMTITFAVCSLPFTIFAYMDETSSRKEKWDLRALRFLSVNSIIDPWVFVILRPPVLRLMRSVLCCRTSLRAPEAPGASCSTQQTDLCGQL
human EP4, sequence (P35408 whole entry): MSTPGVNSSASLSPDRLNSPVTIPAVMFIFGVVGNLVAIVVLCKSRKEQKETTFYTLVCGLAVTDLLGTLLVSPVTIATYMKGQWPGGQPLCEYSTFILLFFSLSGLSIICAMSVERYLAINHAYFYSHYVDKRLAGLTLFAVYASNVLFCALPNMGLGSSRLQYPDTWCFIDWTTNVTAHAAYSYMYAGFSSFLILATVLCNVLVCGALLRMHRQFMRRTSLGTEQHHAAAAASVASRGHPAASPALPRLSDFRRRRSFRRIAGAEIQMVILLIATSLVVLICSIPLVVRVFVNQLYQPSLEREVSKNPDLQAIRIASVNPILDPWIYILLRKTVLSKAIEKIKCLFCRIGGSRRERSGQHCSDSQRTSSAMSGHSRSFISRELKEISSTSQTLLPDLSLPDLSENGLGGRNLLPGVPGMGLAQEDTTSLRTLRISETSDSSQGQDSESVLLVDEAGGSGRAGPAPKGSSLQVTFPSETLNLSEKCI

Structure (SMILES): CCCC1([C@H](O)C/C=C/[C@H]2[C@H](O)CC(=O)[C@@H]2CCCCCCC(=O)OC)CCC1 [butaprost, reference compound]
change in ALP activity over vehicle treated cultures [1]: no change in ALP activity

EC50 [2]: 0.3 ± 0.025 nM
EC50 [3, 26]: 0.03 ± 0.007 nM
Structure (SMILES): CCCCC[C@H](O)/C=C/[C@H]1CC(F)(F)C(=O)N1CCCCCCC(=O)O [KMN-165]

Structure (SMILES): CCCCC[C@H](O)/C=C/[C@H]1CCC(=O)[C@@H]1CCCCCCC(=O)O [11-deoxy-PGE1, reference compound]
EC50 [2]: 1.3 ± 0.24 nM
EC50 [3, 26]: 0.06 ± 0.012 nM

Structure (SMILES): CS(=O)(=O)NC(=O)CCC/C=C\C[C@H]1C(=O)C[C@@H](O)[C@@H]1/C=C/[C@@H](O)COc1ccccc1 [sulprostone, reference compound]
change in ALP activity over vehicle treated cultures [1]: no change in ALP activity

Structure (SMILES): CCCCC[C@H](O)/C=C/[C@H]1CCC(=O)[C@@H]1C/C=C\CCCC(=O)O [11-deoxy-PGE2, reference compound]
EC50 [2]: 1.1 ± 0.16 nM

Structure (SMILES): CCC#CC[C@H](C)[C@H](O)/C=C/[C@H]1CC(F)(F)C(=O)N1CCCCCCC(=O)O [KMN-159]
Oil Red O staining (adipocyte formation) [4]: no significant change
overt toxicity in cells [5]: no overt toxicity
Ames fluctuation [6]: negative
increase in ALP activity compared to vehicle treated cells ([1]; 1μM, 10 minutes exposure then compound removed, ALP day 9): approximately 3 fold
induction of ALP as percent of the maximum reached between 30 and 60 minutes of exposure ([1]; 1μM, 10 minutes exposure, ALP measured 9 days later): approximately 75%
increase in potency in the BMCs compared to 11-deoxy-8-aza-PGE1 ([1]; young female rat BMCs, ALP EC50): approximately 40 fold
recovery ([7]; in aqueous solution and upon sterilization by autoclaving or gamma irradiation, data not shown): higher than 90%
degradation of crystalline solid ([7]; storage at room temperature for over two years): no measurable degradation
binding to the non-EP prostanoids receptors [8]: no detectable binding
EC50 [2]: 0.5 ± 0.08 nM
total cell number [9]: no significant differences
protein binding [10]: 53.8 ± 3.5%
half life - plasma [11]: >2 h
EC50 [3, 26]: 0.03 ± 0.003 nM
intrinsic clearance - hepatocytes [12]: <8.2 μL/min/10^6 cells
half life - hepatocytes ([12]; 0.7 million viable cells/mL, 37°C): >2 h
half life - blood [13]: >2 h
micronucleus formation [14]: negative
Ki [15]: 0.38 nM
area under the curve (extrapolated to infinity) [16]: 21.8 ± 5.55 ng·h/mL
in vivo clearance rate [16]: 0.398 ± 0.0992 mL/min/kg
mean residence time last [16]: 8.3 ± 1.0 min
steady state volume of distribution [16]: 3.41 ± 1.15 L/kg
clearance ([16]; Table 3): 398 ± 99.2 mL/min/kg
mineralized area detected by von Kossa staining [17]: increase in mineralized area
bacterial cytotoxicity [18]: negative
ALP positive area [19]: increase the ALP positive area
RANKL expression ([20]; all timepoints tested, versus vehicle): significantly increased expression
Runx2 mRNA increase in expression ([20]; day 5): ~ 2 x
Runx2 expression ([20]; days 19 and 25, versus vehicle): significantly increased
osteocalcin gene expression ([20]; later days, versus vehicle): increased with both, time in culture and KMN-159 treatment
ALP mRNA expression ([20]; versus vehicle): increased
OPG expression ([20]; versus vehicle): either unchanged or decreased
collagen type IαI expression ([20]; versus vehicle): further increased
cytochrome P450 inhibition [21]: negative
number of TRAP positive cells in the absence of exogenous M-CSF and RANKL [22]: none was observed
number of TRAP-positive cells [22]: significantly increased numbers of TRAP-positive cells
Ki [23]: 258 nM

EC50 [24]: 79.5 ± 9.1 nM
EC50 [25]: 4.5 ± 0.46 nM
Structure (SMILES): CCCCC[C@H](O)/C=C/[C@H]1[C@H](O)CC(=O)[C@@H]1CCCCCCC(=O)O [PGE1, prostaglandin E1]

EC50 [2]: 2.6 ± 0.31 nM
EC50 [3, 26]: 0.17 ± 0.014 nM
Structure (SMILES): CCC#CC[C@H](C)[C@H](O)/C=C/[C@H]1CCC(=O)N1CCCCCCC(=O)O [KMN-80]
potency in the BMC ALP assay compared with parent compound 11-deoxy-8-aza-PGE1 ([1]; young female rat BMCs): unchanged from the parent compound

EC50 [2]: 2.6 ± 0.62 nM
EC50 [3, 26]: 0.16 ± 0.049 nM
Structure (SMILES): CCCCCC(O)C=CC1CCC(=O)N1CCCCCCC(=O)O (stereo not shown) [11-deoxy-8-aza-PGE1, reference compound]

Structure (SMILES): CCCCC[C@H](O)/C=C/[C@H]1[C@H](O)CC(=O)[C@@H]1C/C=C\CCCC(=O)O [PGE2, prostaglandin E2, reference compound]
Oil Red O staining (adipocyte formation) [4]: no significant change
total cell number [9]: no significant differences
EC50 [3]: 0.03 ± 0.002 nM
ALP positive area [19]: increase the ALP positive area
number of TRAP positive cells in the absence of exogenous M-CSF and RANKL [22]: none was observed
number of TRAP-positive cells [22]: significantly increased numbers of TRAP-positive cells
